ChEMBL document CHEMBL4400518, “Synthesis, antimicrobial and cytotoxic activities, and molecular docking studies of N-arylsulfonylindoles containing an aminoguanidine, a semicarbazide, and a thiosemicarbazide moiety” (Eur J Med Chem, 2019)
≈ marks a conversion by molar mass, not a printed value.

Tests used:
[1] = Selectivity index, ratio of IC50 for HEK293T cells to MIC for Pseudomonas aeruginosa CMCC 27853; assay type: toxicity; conditions: human, read-out: Selectivity Index
Pseudomonas aeruginosa [2] = assay: Antibacterial activity against Pseudomonas aeruginosa CMCC 10104 measured after 24 hrs by ELISA; assay type: functional; conditions: CMCC 10104, 24 h
Summary of the method: (§1)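 Broth microdilution MIC. Mid-log bacteria in MHB or TSB diluted 1000-fold, inoculated at 10^5 CFU/mL. Compounds added from DMSO stocks; final DMSO at most 0.05%. Incubation 24 h at 37 °C. Growth read as absorbance at 630 nm. MIC taken as the lowest concentration giving complete growth inhibition. Three independent experiments.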

Staphylococcus aureus [3] = assay: Antibacterial activity against Staphylococcus aureus CMCC(B) 26003 measured after 24 hrs by ELISA; assay type: functional; conditions: CMCC(B) 26003, 24 h; summary of the method: as §1
[4] = Selectivity index, ratio of IC50 for HEK293T cells to MIC for methicillin-resistant Staphylococcus aureus ATCC 43300; assay type: toxicity; conditions: human, read-out: Selectivity Index
[5] = Selectivity index, ratio of IC50 for HEK293T cells to MIC for multidrug-resistant Pseudomonas aeruginosa ATCC BAA-2111; assay type: toxicity; conditions: human, read-out: Selectivity Index
SGC-7901 = assay: Cytotoxicity against human SGC7901 cells measured after 48 hrs by CCK8 assay; assay type: functional, cell-based; conditions: SGC-7901, 48 h
Summary of the method: (§2)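 Cells kept in DMEM with 10% FBS and penicillin-streptomycin at 37 °C, 5% CO2. About 1×10^4 cells per well attached for 24 h, then exposed for 48 h to 0.3, 1, 3, 10, 30 and 100 µmol/L of compound, in triplicate wells. CCK-8 added for 3 h, OD read at 450 nm. IC50 is the concentration inhibiting growth by 50%.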

Escherichia coli [6] = assay: Antibacterial activity against Escherichia coli CMCC 25922 measured after 24 hrs by ELISA; assay type: functional; conditions: CMCC 25922, 24 h; summary of the method: as §1
HEK-293T = assay: Cytotoxicity against HEK293T cells measured after 48 hrs by CCK8 assay; assay type: cell-based; conditions: Homo sapiens; summary of the method: as §2
Escherichia coli [7] = assay: Antibacterial activity against multidrug-resistant Escherichia coli ATCC BAA-196 measured after 24 hrs by ELISA; assay type: functional; conditions: ATCC BAA-196, 24 h
Summary of the method: (§3)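 Broth serial dilution MIC. Mid-log bacteria in Mueller-Hinton or Tryptone Soya broth, diluted 1000-fold and inoculated at 10^5 CFU/mL. Compounds from DMSO stock, final DMSO ≤0.05%. Incubated 24 h at 37 °C; growth read as absorbance at 630 nm. MIC is the lowest concentration giving complete growth inhibition. Three independent experiments.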

Escherichia coli [8] = assay: Antibacterial activity against Escherichia coli CMCC 44568 measured after 24 hrs by ELISA; assay type: functional; conditions: CMCC 44568, 24 h; summary of the method: as §1
[9] = Selectivity index, ratio of IC50 for HEK293T cells to MIC for Staphylococcus aureus CMCC 25923; assay type: toxicity; conditions: human, read-out: Selectivity Index
Staphylococcus aureus [10] = assay: Antibacterial activity against methicillin-resistant Staphylococcus aureus ATCC 33591 measured after 24 hrs by ELISA; assay type: functional; conditions: ATCC 33591, 24 h; summary of the method: as §3
[11] = Cytotoxicity against human A590 cells measured after 48 hrs by CCK8 assay; assay type: functional, cell-based; summary of the method: as §2
[12] = Selectivity index, ratio of IC50 for HEK293T cells to MIC for Escherichia coli CMCC 44568; assay type: toxicity; conditions: human, read-out: Selectivity Index
Streptococcus pneumoniae = assay: Antibacterial activity against Streptococcus pneumoniae CMCC 31968 measured after 24 hrs by ELISA; assay type: functional; conditions: CMCC 31968, 24 h
[13] = Selectivity index, ratio of IC50 for HEK293T cells to MIC for Pseudomonas aeruginosa CMCC 10104; assay type: toxicity; conditions: human, read-out: Selectivity Index
[14] = Selectivity index, ratio of IC50 for HEK293T cells to MIC for Streptococcus pyogenes CMCC 32067; assay type: toxicity; conditions: human, read-out: Selectivity Index
[15] = Selectivity index, ratio of IC50 for HEK293T cells to MIC for Staphylococcus aureus CMCC(B) 26003; assay type: toxicity; conditions: human, read-out: Selectivity Index
Pseudomonas aeruginosa [16] = assay: Antibacterial activity against Pseudomonas aeruginosa CMCC 27853 measured after 24 hrs by ELISA; assay type: functional; conditions: CMCC 27853, 24 h; summary of the method: as §1
Enterococcus faecalis = assay: Antibacterial activity against Enterococcus faecalis CMCC 29212 measured after 24 hrs by ELISA; assay type: functional; conditions: CMCC 29212, 24 h; summary of the method: as §1
Staphylococcus aureus [17] = assay: Antibacterial activity against Staphylococcus aureus CMCC 25923 measured after 24 hrs by ELISA; assay type: functional; conditions: CMCC 25923, 24 h; summary of the method: as §1
[18] = Selectivity index, ratio of IC50 for HEK293T cells to MIC for Bacillus subtilis CMCC 63501; assay type: toxicity; conditions: human, read-out: Selectivity Index
[19] = Selectivity index, ratio of IC50 for HEK293T cells to MIC for methicillin-resistant Staphylococcus aureus ATCC 33591; assay type: toxicity; conditions: human, read-out: Selectivity Index
[20] = Selectivity index, ratio of IC50 for HEK293T cells to MIC for Streptococcus pneumoniae CMCC 31968; assay type: toxicity; conditions: human, read-out: Selectivity Index
Staphylococcus aureus [21] = assay: Antibacterial activity against methicillin-resistant Staphylococcus aureus ATCC 43300 measured after 24 hrs by ELISA; assay type: functional; conditions: ATCC 43300, 24 h; summary of the method: as §3
Bacillus subtilis = assay: Antibacterial activity against Bacillus subtilis CMCC 63501 measured after 24 hrs by ELISA; assay type: functional; conditions: CMCC 63501, 24 h; summary of the method: as §1
Streptococcus pyogenes = assay: Antibacterial activity against Streptococcus pyogenes CMCC 32067 measured after 24 hrs by ELISA; assay type: functional; conditions: CMCC 32067, 24 h; summary of the method: as §1
[22] = Selectivity index, ratio of IC50 for HEK293T cells to MIC for Enterococcus faecalis CMCC 29212; assay type: toxicity; conditions: human, read-out: Selectivity Index
Pseudomonas aeruginosa [23] = assay: Antibacterial activity against multidrug-resistant Pseudomonas aeruginosa ATCC BAA-2111 measured after 24 hrs by ELISA; assay type: functional; conditions: ATCC BAA-2111, 24 h; summary of the method: as §3
[24] = Selectivity index, ratio of IC50 for HEK293T cells to MIC for Escherichia coli CMCC 25922; assay type: toxicity; conditions: human, read-out: Selectivity Index
[25] = Selectivity index, ratio of IC50 for HEK293T cells to MIC for multidrug-resistant Escherichia coli ATCC BAA-196; assay type: toxicity; conditions: human, read-out: Selectivity Index

| Compound | MIC (Pseudomonas aeruginosa [2]) | MIC (Staphylococcus aureus [3]) | MIC (Escherichia coli [6]) | MIC (Escherichia coli [7]) | MIC (Escherichia coli [8]) | MIC (Staphylococcus aureus [10]) | MIC (Streptococcus pneumoniae) | MIC (Pseudomonas aeruginosa [16]) | MIC (Enterococcus faecalis) | MIC (Staphylococcus aureus [17]) | MIC (Staphylococcus aureus [21]) | MIC (Bacillus subtilis) | MIC (Streptococcus pyogenes) | MIC (Pseudomonas aeruginosa [23]) | further results |
| --- | --- | --- | --- | --- | --- | --- | --- | --- | --- | --- | --- | --- | --- | --- | --- |
| Cc1ccc(S(=O)(=O)n2cc(/C=N\NC(=N)N)c3cc(Br)ccc32)cc1 | > 296 µM | 2.31 µM (≈ 1 µg/mL) | 9.24 µM (≈ 4.01 µg/mL) | 1.15 µM (≈ 0.499 µg/mL) | 2.31 µM (≈ 1 µg/mL) | 1.15 µM (≈ 0.499 µg/mL) | > 296 µM | > 296 µM | 9.24 µM (≈ 4.01 µg/mL) | 2.31 µM (≈ 1 µg/mL) | 1.15 µM (≈ 0.499 µg/mL) | 2.31 µM (≈ 1 µg/mL) | > 296 µM | > 73.9 µM | selectivity ratio [1]: < 0.25; selectivity ratio [4]: 63.9; selectivity ratio [5]: < 0.99; IC50 (SGC-7901): 4 µM; IC50 (HEK-293T): 73.5 µM; selectivity ratio [9]: 31.8; IC50 [11]: 15.1 µM; selectivity ratio [12]: 31.8; selectivity ratio [13]: < 0.25; selectivity ratio [14]: < 0.24; selectivity ratio [15]: 31.8; selectivity ratio [18]: 31.8; selectivity ratio [19]: 63.9; selectivity ratio [20]: < 0.25; selectivity ratio [22]: 7.95; selectivity ratio [24]: 7.95; selectivity ratio [25]: 63.9 |
| COc1c(N2CCNC(C)C2)c(F)cc2c(=O)c(C(=O)O)cn(C3CC3)c12 (centres undefined) [GATIFLOXACIN] | 5.33 µM (≈ 2 µg/mL) | 0.33 µM (≈ 0.124 µg/mL) | 0.33 µM (≈ 0.124 µg/mL) | 1.33 µM (≈ 0.499 µg/mL) | 0.33 µM (≈ 0.124 µg/mL) | 0.67 µM (≈ 0.252 µg/mL) | > 341 µM | 5.33 µM (≈ 2 µg/mL) | 2.67 µM (≈ 1 µg/mL) | 0.33 µM (≈ 0.124 µg/mL) | 1.33 µM (≈ 0.499 µg/mL) | 5.33 µM (≈ 2 µg/mL) | > 341 µM | 2.66 µM (≈ 0.999 µg/mL) |  |
| COc1c(N2C[C@@H]3CCCN[C@@H]3C2)c(F)cc2c(=O)c(C(=O)O)cn(C3CC3)c12 [MOXIFLOXACIN] | 9.98 µM (≈ 4.01 µg/mL) | 0.31 µM (≈ 0.124 µg/mL) | 0.31 µM (≈ 0.124 µg/mL) | 1.25 µM (≈ 0.502 µg/mL) | 0.31 µM (≈ 0.124 µg/mL) | 0.62 µM (≈ 0.249 µg/mL) | > 319 µM |  |  | 0.31 µM (≈ 0.124 µg/mL) | 1.25 µM (≈ 0.502 µg/mL) |  | > 319 µM |  |  |
| Cc1onc(-c2ccccc2)c1C(=O)N[C@@H]1C(=O)N2[C@@H]1SC(C)(C)[C@@H]2C(=O)O [OXACILLIN] | > 319 µM | 0.31 µM (≈ 0.124 µg/mL) | 319 µM (≈ 128 µg/mL) |  | > 319 µM | 19.9 µM (≈ 8.01 µg/mL) | > 319 µM | > 319 µM | 319 µM (≈ 128 µg/mL) | 0.31 µM (≈ 0.124 µg/mL) | 160 µM (≈ 64.1 µg/mL) | > 319 µM | > 319 µM |  |  |
| CC1(C)S[C@@H]2[C@H](NC(=O)Cc3ccccc3)C(=O)N2[C@H]1C(=O)O [PENICILLIN G] | 95.8 µM (≈ 32 µg/mL) | 0.37 µM (≈ 0.124 µg/mL) | 383 µM (≈ 128 µg/mL) |  | > 383 µM | > 95.8 µM | > 383 µM | > 383 µM | 383 µM (≈ 128 µg/mL) | 0.37 µM (≈ 0.124 µg/mL) | 95.8 µM (≈ 32 µg/mL) | 383 µM (≈ 128 µg/mL) | > 383 µM |  |  |
